Bioassay records (PubChem)
TAAR1 agonist: human TAAR1 agonism; AID 624467; CHO RD-HGA16 TAAR1, Fluo-8 calcium fluorescence; vehicle wells 0%, saturating PEA agonist 100%; activation, % at 3 µM; 360,000 tested, 0.99% active;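 active means activation above the mean activation of all test compounds in the run plus 3 SD, cut at about 38% in these data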
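Benchmarks: low control DMSO, high control PEA (EC100); System: CHO RD-HGA16 cells carrying human TAAR1 plus Gα16; Detection: Fluo-8 fluorescence, 5 s baseline then 140 s kinetic read; Schedule: 17-24 h plating, Fluo-8 75 min 37 °C, 30 min RT; Read-out basis: % activation from peak over basal fluorescence ratio, DMSO-to-PEA scaled.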
OX1R antag-1: antagonists of human orexin 1 receptor; O43613; inhibition, % at 5 µM; CHO/OX1R cells, Fluo-8 calcium fluorescence, orexin A; 330,000 tested, 0.43% active;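 active means inhibition above its plate's threshold, mean inhibition of all tested compounds on the plate plus 3 SD, cut at about 37% in these data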;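 further: 0% = orexin A challenge wells and 100% = SB-334867-A antagonist wells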
TAAR1 antagonist: human TAAR1 antagonism | inhibition, % at 3 µM | 360,000 tested, 1.5% active | AID 624466 | CHO RD-HGA16 TAAR1, Fluo-8 calcium fluorescence, antagonist | Q96RJ0;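 active means inhibition above a per-plate cutoff, the mean inhibition of test compounds on that plate plus 3 SD, cut at about 49% in these data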;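 further: 0% = DMSO plus EC80 beta-PEA response and 100% = DMSO alone without agonist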
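Test system: CHO RD-HGA16 cells bearing hTAAR1 | Reagent: β-PEA, EC80 | Compound dosing: 3 µM, single point | Schedule: Dye loading 75 min at 37 °C, then 30 min room temperature | Signal: Calcium fluorescence with Fluo-8 | Evaluation: Percent inhibition of PEA-evoked calcium signal, max/basal emission ratio | Control set: DMSO-only wells and EC80 β-PEA-stimulated wells | Repeats: Singlicate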
GPR7 antagonist: blocks human GPR7 receptor signaling; GPR7-expressing cells, fluorescence antagonist assay; inhibition, % at 4.4 µM; 290,000 tested, 1.1% active; AID 1861; in the data active means inhibition above about 16%, passing the limit was not always enough;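 further: cells stimulated with the agonist NPW; 0% = agonist with vehicle and 100% = vehicle without agonist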
Target sequence (P48145 whole entry, looked up): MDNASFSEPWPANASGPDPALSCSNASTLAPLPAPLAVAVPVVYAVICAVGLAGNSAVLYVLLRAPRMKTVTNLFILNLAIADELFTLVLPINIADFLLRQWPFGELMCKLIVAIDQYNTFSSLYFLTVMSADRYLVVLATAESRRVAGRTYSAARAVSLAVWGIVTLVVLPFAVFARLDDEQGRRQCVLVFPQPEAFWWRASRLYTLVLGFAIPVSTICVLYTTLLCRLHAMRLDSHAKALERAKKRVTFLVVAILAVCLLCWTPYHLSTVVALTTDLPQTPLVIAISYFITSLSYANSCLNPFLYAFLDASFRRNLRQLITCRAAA
OX1R antag-2: blocks the human orexin 1 receptor; O43613; OX1R-expressing cells, FRET antagonist read-out; inhibition, % at 6.6 µM; 330,000 tested, 1.8% active; AID 485270; in the data active means inhibition mostly above about 38%, no sharp cut-off; inactive means mostly below about 40%;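 further: 0% = agonist challenge alone and 100% = reference antagonist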
CHO parental Ca: counter-screen: ATP calcium response change in parental CHO cells. parental CHO-K1, ATP-induced calcium, Fluo-8 fluorescence. inhibition, % at 5.6 µM. 330,000 tested, 0.63% active. AID 463079;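 active means inhibition above that plate's mean sample inhibition plus 3 SD, cut at about 26% in these data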;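 further: 0% = ATP-challenged DMSO wells and 100% = DMSO wells without ATP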
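Assay system: parental CHO cells; Read-out basis: percent inhibition of ATP-evoked calcium rise, normalized to controls; Benchmarks: ATP and no-ATP DMSO wells; Compound dosing: single nominal dose of 5.6 µM per compound; Signal: Fluo-8 calcium dye fluorescence; Also added: ATP as calcium-mobilizing challenge; Repeats: singlicate.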
GPR7 antag cf: confirmation of human GPR7 antagonists; shares compounds with GPR7 antagonist; GPR7-expressing cells, calcium fluorescence antagonist mode; inhibition, % at 4.4 µM; 2,400 tested, 52% active; AID 1952; in the data active means inhibition above about 24%;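 further: stimulated with the GPR7 agonist NPW; 0% = agonist plus vehicle and 100% = vehicle alone without agonist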
MCHR1 antag: counter-screen for GPR7 antagonists: antagonists of human MCHR1; shares compounds with GPR7 antagonist; 2,400 tested, 62% active; inhibition, % at 4.4 µM; MCHR1-expressing cells, fluorescence antagonist assay; in the data active means inhibition above about 22%;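 further: 0% = vehicle with agonist and 100% = vehicle without agonist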
* = called active by the depositor; nt = no result shown. Sampled rows, rich in hits. Any-hit rate of the full collection: about 4.6%.

SMILES	TAAR1 agonist	OX1R antag-1	TAAR1 antagonist	GPR7 antagonist	OX1R antag-2	CHO parental Ca	GPR7 antag cf	MCHR1 antag
CCCCn1c(=N)n(CC(O)COc2cccc(C)c2)c2ccccc21 (configuration not stated)	20	-26	-11	33*	2	-8	37*	46*
C=CCN=C1NC(c2cccc(Cl)c2)C(C(=O)OC)=C(C)N1C (configuration not stated)	0	nt	7	nt	nt	nt	nt	nt
COc1ccc(-n2nc([N+](=O)[O-])c(=NCc3ccco3)n2O)cc1	8	1	4	2	43	7	nt	nt
O=C(Cc1ccc(S(=O)(=O)N2CCCCC2)s1)Nc1ccc(F)cc1F	1	-7	-13	35*	14	-4	20	19
CC(C)CNC(=O)c1cc2nc3c(c(C(F)(F)F)n2n1)CCc1ccccc1-3	11	-19	4	22*	12	-9	-3	11
COc1ccc(Nc2sc(C(=O)Nc3cccc(Cl)c3)c(N)c2C(=O)Nc2ccccc2OC)cc1	nt	51*	nt	50*	0	48*	77*	86*
CCNc1cc(Nc2c(C)n(C)n(-c3ccccc3)c2=O)c([N+](=O)[O-])c2nonc12	0	2	11	-14	39	-2	nt	nt
COC(=O)[C@]12C[C@H](CC(=O)N3CCOCC3)C(=O)N(Cc3ccccc3)C1=C[C@H](C(C)C)O[C@@H]2C1CC1	1	nt	-13	nt	nt	nt	nt	nt
O=C(Nc1ccc(OC(F)F)c(Cl)c1)Nc1ccc2c(c1)OCO2	7	45*	38	26*	44	37*	13	56*
COc1ccc2c(Cl)c(C(=O)N/N=C3\CCCC(=O)C3)sc2c1	11	3	17	24*	14	1	11	28*
Cc1cc(Br)cn2c(Cc3ccsc3)c(-c3ccco3)nc12	-1	nt	-16	nt	nt	nt	nt	nt
CCCn1c(=N)n(CC(O)COc2ccc(C)cc2)c2ccccc21 (configuration not stated)	4	-23	-19	8	4	-2	nt	nt
Cc1ccc(NS(=O)(=O)c2ccc3c(c2)CC(=O)N3)cc1C	8	-7	-29	6	5	0	nt	nt
Nc1[nH]c(C(=O)c2ccccc2)c(-c2ccccc2C(F)(F)F)c1C(=O)NCc1cccc2ccccc12	1	nt	-16	nt	nt	nt	nt	nt
COc1cccc(-n2cc(CN(C)Cc3nc(Cc4cccc(F)c4)no3)cn2)c1	0	-22	-12	0	11	-19	nt	nt
O=[N+]([O-])c1ccc2nc(-c3ccccc3[N+](=O)[O-])[nH]c2c1	11	-9	-9	25*	25	-4	3	4
C1=CCC(CN2CCN(C3CCCCCC3)CC2)CC1 (configuration not stated)	2	14	-17	30*	16	-7	23	38*
Clc1ccc(CN2CCc3c([nH]c4ccccc34)C2)cc1Cl	34	-6	-12	53*	5	15	73*	33*
S=C(NCc1ccccc1Cl)NC1CCCC1	5	-6	-17	21*	14	-6	-4	19
O=C(C1COc2ccccc2O1)N1CCc2ccccc2C1 (configuration not stated)	9	-17	7	21*	8	-18	5	35*
O=C(CN1CCOc2ccccc21)NC1CCN(Cc2ccccc2)CC1	-1	-19	-7	1	26	-6	nt	nt
CCCc1nc2ccccc2c(C(=O)OCC(=O)Nc2ccc(S(=O)(=O)N3CCOCC3)cc2)c1CC	12	-16	22	-7	-2	-16	nt	nt
Cc1noc(/C=C/N(C)C)c1S(=O)(=O)N1CCCC(C(=O)N2CCCCC2)C1 (configuration not stated)	-1	-32	-25	27*	6	-11	-5	4
Cc1ccc(Cc2c(C3CCCCC3)nc3c4ccccc4ccn23)cc1	2	nt	-64	nt	nt	nt	nt	nt
CCCCc1c(-c2ccccc2OC)ncn1Cc1c(F)cccc1F	1	nt	6	nt	nt	nt	nt	nt
